In the library only some 3.7% were active in any assay of this set; here they are far more common.
Kir21 block: inhibitors of mouse Kir2.1 inward-rectifier potassium channel; HEK293-Kir2.1, FluxOR thallium flux fluorescence; stronger effect = lower value; B-score at 10 µM; hit rate 0.85% among 310,000; AID 1672, 2009;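 active means fluorescence ratio B-score at or below minus 3 SD of library scores, with starting-brightness B-score within 2 SD, cut at about -4.2 in these data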;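 further: channel flux triggered by added potassium and thallium sulfate stimulus; B-score of peak minus minimum fluorescence over baseline after thallium stimulus; more negative B-score means stronger Kir2.1 block with less thallium influx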
KCNK9 inh: KCNK9 potassium channel inhibitors, primary screen, HEK293 cells, thallium flux; B-score at 10 µM; hit rate 1.2% among 310,000; FluxOR thallium flux fluorescence; stronger effect = lower value; AID 488922, 2010; Potassium channel subfamily K member 9 (Homo sapiens), Q9NPC2;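 active means ratio B-score over 3 SD below the library mean, with starting fluorescence within 5 SD of its mean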;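 further: negative B-score means less thallium flux so channel inhibition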
KCNQ1 act: potentiators or activators of KCNQ1 channel, primary screen, cell-based, thallium flux, high-throughput. B-score at 10 µM. Potassium voltage-gated channel subfamily KQT member 1 (Homo sapiens), P51787. CHO-K1 KCNQ1, thallium flux FluxOR fluorescence; stronger effect = higher value. hit rate 0.35% among 310,000;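 active means fluorescence ratio B-score, a plate-corrected score, at least three library SD, with initial intensity B-score within 5 SD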
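Medium – assay buffer, equal DMSO in all wells · Material – CHO-K1 cell line with stable KCNQ1 potassium channel expression · Signal – kinetic FluxOR thallium fluorescence, 10-s 1-Hz baseline, 110-s post-stimulus read · Compound – single concentration per compound, DMSO matched to controls · Schedule – 37 °C overnight plating, 90-min dark dye load, 20-min compound pretreatment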
KCNK3 block: human KCNK3 channel inhibitors, primary screen, CHO cells, FluxOR thallium flux, B-score; hit rate 0.84% among 340,000; AID 602410, 2012; FluxOR fluorescence; stronger effect = lower value; B-score at 10 µM; Potassium channel subfamily K member 3 (Homo sapiens), O14649;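 active means B-score under library mean minus 4 SD, starting fluorescence ratio at most library mean plus 5 SD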;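 further: more negative B-score means stronger inhibition of thallium flux through KCNK3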
Target sequence (O14649 whole entry, looked up): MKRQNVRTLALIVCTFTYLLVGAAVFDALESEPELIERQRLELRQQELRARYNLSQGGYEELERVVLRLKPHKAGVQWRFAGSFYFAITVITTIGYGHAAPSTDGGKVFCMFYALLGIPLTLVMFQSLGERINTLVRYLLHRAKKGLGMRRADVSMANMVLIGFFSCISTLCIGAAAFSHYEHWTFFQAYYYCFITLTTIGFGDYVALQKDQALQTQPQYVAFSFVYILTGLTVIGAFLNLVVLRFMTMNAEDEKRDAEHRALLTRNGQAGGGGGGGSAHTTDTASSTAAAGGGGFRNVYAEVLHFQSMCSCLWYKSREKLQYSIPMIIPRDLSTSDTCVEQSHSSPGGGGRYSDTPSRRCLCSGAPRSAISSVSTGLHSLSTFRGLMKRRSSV
KCNQ1 block: inhibitors of human KCNQ1 channel, primary screen, cell-based, thallium flux, high-throughput | AID 2642, 2010 | hit rate 1.3% among 310,000 | CHO-K1 KCNQ1, FluxOR thallium flux fluorescence; stronger effect = higher value | B-score at 10 µM | Potassium voltage-gated channel subfamily KQT member 1 (Homo sapiens), P51787;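 active means compounds whose thallium flux B-score, printed positive for inhibition, exceeds three library SD while starting fluorescence stays within three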;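 further: channel opened by potassium depolarization with thallium stimulus after 20 min compound exposure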
hERG protect: hERG rescue from dofetilide block, primary screen, cell-based, CHO-hERG, FluxOR thallium flux, dofetilide IC70 | hit rate 0.51% among 310,000 | dofetilide IC70 present | Voltage-gated inwardly rectifying potassium channel KCNH2 (Homo sapiens), Q12809 | activation (rescue from dofetilide block), less the hit threshold, % at 10 µM;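 active means activation above the mean of controls blocked by dofetilide plus 5 SD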;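 further: thallium influx through hERG after potassium depolarization seen as dye fluorescence rise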
KCNK9 block conf: KCNK9 potassium channel inhibitors, confirmation, HEK293 cells, thallium flux, duplicate | shares compounds with KCNK9 inh | FluxOR thallium flux fluorescence | inhibition, % at 10 µM | hit rate 43% among 4,900 | AID 492992, 2010;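 active means thallium signal inhibited by more than 5 SD of the compound-free buffer control wells, on both duplicate plates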;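 further: 0% = assay buffer control wells without compound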
Kir21 sel: mouse Kir2.1 channel inhibition, confirmation, selectivity assay for KCNK9 modulator project, cell-based, HEK293, thallium flux. shares compounds with KCNK9 inh. Kir2.1 cells, FluxOR thallium flux fluorescence. inhibition, % at 10 µM. hit rate 4% among 4,900. AID 492993, 2010;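 active means thallium signal drop more than 5 SD beyond the mean of the no-compound control wells, seen in both duplicate plates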;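 further: signal is fluorescence rise after thallium addition divided by baseline fluorescence; plate controls were assay buffer only for no effect and full block by chlorpromazine control for full effect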
KCNK9 uninduced: thallium flux in non-induced HEK293 cells, confirmation, counter-screen for KCNK9 inhibitor project, cell-based, second counter screen, non-induced KCNK9-HEK293. shares compounds with KCNK9 inh. FluxOR thallium flux. inhibition, % at 10 µM. hit rate 40% among 4,900. AID 492997, 2010;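 active means thallium signal drop beyond 5 SD of the untreated control mean, on both duplicate plates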;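 further: plate controls were buffer only IC0 wells for no effect and SID17386958 at its maximal inhibitory level for full effect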
* hit, by the source's call; i = inactive; . = not tested or not shown; ! = not confirmed by another sample.

SMILES | Kir21 block | KCNK9 inh | KCNQ1 act | KCNK3 block | KCNQ1 block | hERG protect | KCNK9 block conf | Kir21 sel | KCNK9 uninduced
CCOc1ccccc1NC(=O)c1cccc(NC(=O)c2ccco2)c1 | 0.06 | -9.4* | i | -9.9* | i | -3 | 45%* | i | i
COc1ccc(C(=O)C2CCCN(C(=O)CCc3ccccn3)C2)c(C)c1 (stereo not drawn) | -1.4 | i | i | i | i | -8 | i | i | i
CCc1nc(Nc2ccc(O)cc2)c2oc3ccccc3c2n1 | -0.39 | i | i | i | i | -5 | . | . | .
CN(C)c1nc(SCc2ccccc2Cl)nc2c1CCCC2 | 0.58 | i | i | i | i | -3 | . | . | .
COc1ccc(O)c(/C=N/Nc2nc(Nc3ccccc3)nc(-n3nc(C)cc3C)n2)c1 | -0.76 | -12* | i | i | 10* | -15 | 46%* | i | i
CCc1ccc(N(CC(=O)Nc2ccccc2C(=O)N2CCCC2)S(C)(=O)=O)cc1 | 1.5 | i | i | i | i | -10 | . | . | .
CNc1ccc(C(=O)c2ccccc2C(=O)O)cc1[N+](=O)[O-] | 0.19 | i | i | i | i | -9 | . | . | .
CCOC(=O)CN(C(=O)COc1nc(-c2ccccc2)cc(C)c1C#N)c1ccccc1C | 0.94 | i | i | i | i | -11 | i | i | i
C=CCN(CC=C)CCOc1cc(C)ccc1[N+](=O)[O-] | 0.51 | i | i | i | i | -8 | i | i | i
COc1cc(/C=C2\C(=O)N(c3ccc(NC(C)=O)cc3)N=C2c2ccccc2)ccc1O | -2.5 | i | i | i | i | -17 | . | . | .
O=C1CC2(CCCCC2)Oc2ccc(F)cc21 | 0.52 | i | i | i | i | -3 | . | . | .
CC1CCCN(C(=O)C2CCCN(S(=O)(=O)c3cccc4nsnc34)C2)C1 (stereo not drawn) | -0.31 | i | i | i | i | -7 | . | . | .
CCOc1ccc(S(=O)(=O)N(CC)CC(=O)NCc2ccncc2)cc1 | 0.17 | i | i | i | i | -3 | . | . | .
COC(=O)C1CN(C(=O)COc2cc(C)c(Cl)c(C)c2)c2ccccc2O1 (stereo not drawn) | 0.18 | -9.9* | i | i | i | -1 | i | i | 34%*
COc1ccc(-c2cc(C)no2)cc1S(=O)(=O)N1CCCN(Cc2ccccc2Cl)C1 | -1.3 | -16* | i | i | i | -7 | 32%* | i | 32%*
CN(C)c1nc(-c2cn(CCC#N)c3ccccc23)cs1 | 0.44 | i | i | i | i | -8 | . | . | .
CCN(c1ccc(OC)cc1)S(=O)(=O)c1cc(-c2cc(C)no2)ccc1OC | 0.52 | i | i | i | i | -7 | . | . | .
CCn1c(C)c(C(C)=O)c(N2CCN(C(c3ccccc3)c3ccccc3)CC2)nc1=S | 0.76 | -9.1* | i | i | i | -18 | i | i | i
C=CCN(CC=C)C(=O)c1ccc(OC2CCN(C(C)=O)CC2)c(OC)c1 | 0.55 | i | i | i | i | -5 | . | . | .
COc1ccccc1C1=NC(c2ccc(F)cc2)N=C1C (stereo not drawn) | 1.1 | i | i | i | i | -10 | i | i | i
COc1ccc(-c2ccnc(SCC(=O)c3ccc(OC)c(OC)c3)n2)cc1 | -0.39 | i | i | i | i | -5 | . | . | .
CC(SC1=Nc2ccccc2C2CC=NN12)C(=O)NC1(C#N)CCCCC1 (stereo not drawn) | -4.6* | -10* | i | i | i | -17 | 46%* | i | 42%*
N#Cc1c(NC(=O)c2ccc(Cn3cc(Br)cn3)o2)sc2c1CCCCC2 | 0.3 | i | i | i | i | -8 | . | . | .
O=S1(=O)c2c(F)cccc2O[C@@H](COCc2ccccc2)CN1CCc1ccc(F)cc1 | . | . | . | i | . | . | . | . | .
CCOc1ccc(C(C(=O)NC2CCCC2)N(Cc2ccccc2)C(=O)c2nsc(Cl)c2Cl)cc1 (stereo not drawn) | -0.6 | -15* | i | i | i | -6 | 72%* | i | 40%*
SMILES | Kir21 block | KCNK9 inh | KCNQ1 act | KCNK3 block | KCNQ1 block | hERG protect | KCNK9 block conf | Kir21 sel | KCNK9 uninduced
Cc1ccccc1CSc1nc2ccccc2c(=O)n1C | . | . | . | i | . | . | . | . | .
Cc1ccc(C(=O)CSC2=C(C#N)C(c3ccco3)C3=C(CC(C)(C)CC3=O)N2)cc1 (stereo not drawn) | -0.04 | -8.4* | i | -10* | i | -8 | 46%* | i | 33%*
COc1ncccc1-c1nnn(-c2ccc(F)cc2)n1 | 0.71 | i | i | i | i | -9 | . | . | .
Cc1c(C(=O)Nc2nc3ccccc3[nH]2)cccc1[N+](=O)[O-] | 1.8 | -8.4* | i | i | i | -5 | 47%* | i | 26%*
O=[N+]([O-])c1ccc(C(=S)N2CCC(Cc3ccccc3)CC2)cc1 | 1.2 | -13* | i | i | i | -7 | i | i | i
Cc1cc(C2(c3ccc(O)c(C)c3)OC(=O)c3ccccc32)ccc1O | -2 | -12* | i | i | i | -6 | 55%* | i | i
Cc1oc2cc(Br)c(O)c(Br)c2c1-c1ccccc1 | 0.11 | i | i | i | i | -7 | . | . | .
CC(C)(C)OC(=O)N1CCC[C@H]1c1nnc(SCc2c(Cl)cccc2Cl)o1 | -3.2 | i | i | i | i | -16 | . | . | .
NC(=NCCCCCCN=C(N)/N=C(\N)Nc1ccc(Cl)cc1)/N=C(\N)Nc1ccc(Cl)cc1 | -0.15 | -10* | 12*! | i | i | -5 | 50%* | 38%* | i
CC(C)(C)n1nnnc1C(c1cccnc1)N(Cc1ccccc1)Cc1cccs1 (stereo not drawn) | 0.2 | -13* | i | i | i | -8 | 46%* | i | 52%*
